Results pooled from the literature.
Lines come from different studies, so protocols differ.
KMT5A: N-lysine methyltransferase KMT5A (KMT5A, Homo sapiens, UniProt Q9NQR1)
LATS1: Serine/threonine-protein kinase LATS1 (LATS1, Homo sapiens, UniProt O95835)
CCKAR: Cholecystokinin receptor type A (CCKAR, Homo sapiens, UniProt P32238)
PRKCB: Protein kinase C beta type (PRKCB, Homo sapiens, UniProt P05771)
ADRA2A: Alpha-2A adrenergic receptor (ADRA2A, Homo sapiens, UniProt P08913)

CCN1CCN(Cc2ccc(NC(=O)c3ccc(C)c(/C=C/c4cnc5[nH]ccc5c4OC)c3)cc2C(F)(F)F)CC1 gave an inhibition of -18.6% (Serine/threonine-protein kinase greatwall (MASTL, Homo sapiens, UniProt Q96GX5); target engagement in cells; inhibitor; chemoproteomics; A-375; 5 µM).
CCN(CC)CCNC(=O)c1c(C)[nH]c(/C=C2\C(=O)Nc3ccc(F)cc32)c1C has an inhibition of 0% (cAMP-dependent protein kinase catalytic subunit alpha (PRKACA, Bos taurus, UniProt P00517); enzyme activity; inhibitor; 0.3 µM).
For O=C(O[C@@H]1Cc2c(O)cc(O)cc2O[C@@H]1c1cc(O)c(=O)c2c(O)c(O)cc([C@H]3Oc4cc(O)cc(O)c4C[C@H]3OC(=O)c3cc(O)c(O)c(O)c3)c2c1)c1cc(O)c(O)c(O)c1, the inhibition was 26% (KMT5A; cell-free assay; 10 µM).
For Cn1cncc1C1=CN(c2ncnc3[nH]cnc23)CCS1, the inhibition was 96.1% (LATS1; enzyme activity; inhibitor; radiometric; 2 µM).
O=C1N=C(N2CCCCN2)S/C1=C\c1ccc(F)cc1O gave an inhibition of 10% (CCKAR; ligand displacement; radioligand; 10 µM).
CCCCCCCCCCCCCCCc1cccc(O)c1C(=O)O has an inhibition of ~60% (Histone acetyltransferase p300 (EP300, Homo sapiens, UniProt Q09472); enzyme activity; inhibitor; fluorescence; 52 µM).
With O=c1c(O)cccc2c([C@H]3Oc4cc(O)cc(O)c4C[C@H]3O)cc(O)c(O)c12 the inhibition was 3% (KMT5A; cell-free assay; 10 µM).
The inhibition of CN(C)C1CCN(CC#Cc2nn(C3CCCC3)c3nc(NCc4ccccc4)ncc23)C1 (centres unmarked) is reported as 8% (Dual specificity mitogen-activated protein kinase kinase 6 (MAP2K6, Homo sapiens, UniProt P52564); enzyme activity; inhibitor; FRET; 10 µM).
COc1cc2ncnc(Nc3ccc(Oc4ccccc4)c(C)c3C)c2cc1OC gave an inhibition of 9% (PRKCB; enzyme activity; inhibitor; 1 µM).
CSCCC(NC=O)C(=O)NC(C)C(=O)O (centres unmarked) has an inhibition of 33% (KMT5A; cell-free assay; 10 µM).
The inhibition of COc1cc(-c2cc(-c3ccc(N4CCNCC4)cc3)cnc2N)cc(OC)c1OC is reported as 57% (Tyrosine-protein kinase ABL1 (ABL1, Homo sapiens, UniProt P00519, T315I); enzyme activity; inhibitor; 1 µM).
O=C(O)CCCCCCCCCCCC[C@@H]1C=CCC1 gave an inhibition of -10% (KMT5A; cell-free assay; 10 µM).
CNC(=O)c1cc(Oc2ccc(NC(=O)Nc3ccc(Cl)c(C(F)(F)F)c3)cc2)ccn1 gave an inhibition of -3% (PRKCB; enzyme activity; inhibitor; 10 µM).
Oc1cccc(Nc2nc(-c3ccc(F)cc3F)cs2)c1 has an inhibition of -22.5% (ADRA2A; cell-free assay; 10 µM).
With Cn1cnc(Br)c1C1=CN(c2ncnc3[nH]cnc23)CCS1 the inhibition was 97.3% (LATS1; enzyme activity; inhibitor; radiometric; 2 µM).
COc1cc(-c2cc(-c3ccc(N4CCNCC4)cc3)cnc2C)cc(OC)c1OC has an inhibition of 4% (LATS1; enzyme activity; inhibitor; 0.1 µM).
O=C(Oc1cc(O)cc2c1C[C@@H](OC(=O)c1cc(O)c(O)c(O)c1)[C@@H](c1cc(O)c(O)c(O)c1)O2)c1cc(O)c(O)c(O)c1 has an inhibition of 6% (KMT5A; cell-free assay; 10 µM).
The inhibition of COc1cc(NC(C)=O)c(Cl)cc1C(=O)Nc1nccs1 is reported as -9.3% (CCKAR; cell-free assay; 10 µM).
CN(C)c1ccc2nc3ccc(=[N+](C)C)cc-3sc2c1 gave an inhibition of 43% (KMT5A; cell-free assay; 10 µM).
Cc1ccc(Nc2nccc(N(C)c3ccc4c(C)n(C)nc4c3)n2)cc1S(N)(=O)=O has an inhibition of 5% (PRKCB; enzyme activity; inhibitor; 10 µM).
COc1ccc(C(=O)c2coc3c2C(=O)C(=O)C=C3)cc1 gave an inhibition of ≥ 100% (Peptide deformylase, mitochondrial (Homo sapiens, UniProt Q9HBH1); enzyme activity; inhibitor; 100 µM).
The inhibition of Cc1ccc(CNC(=O)[C@H](CCc2ccccc2)NC(=O)[C@H](CCc2ccccc2)NC(=O)[C@H](CCc2ccccc2)NC(=O)c2cnc(C)cn2)cc1 is reported as -20% (Plasminogen (PLG, Homo sapiens, UniProt P00747); enzyme activity; inhibitor; 100 µM).
The inhibition of O=C(c1ccc(F)cc1)N(Cc1ccccc1)C1CCCCC1 is reported as 13% (ADRA2A; cell-free assay; 10 µM).
The inhibition of CN(C)c1ccc(C(=C2C=CC(=[N+](C)C)C=C2)c2ccc(N(C)C)cc2)cc1 is reported as 97% (KMT5A; cell-free assay; 10 µM).
With O=C(c1ccc(Cl)cc1)N(Cc1ccccc1)C1CCCCC1 the inhibition was -9.6% (CCKAR; cell-free assay; 10 µM).
With Cc1cc(-c2ccc(/N=N/c3ccc4c(S(=O)(=O)O)cc(S(=O)(=O)O)c(N)c4c3O)c(C)c2)ccc1/N=N/c1ccc2c(S(=O)(=O)O)cc(S(=O)(=O)O)c(N)c2c1O the inhibition was 78% (KMT5A; cell-free assay; 10 µM).
